In paper PMC6727982 (ACS chemical neuroscience, 2019):
Like-named read-outs stand apart in the source and are kept apart here.

Tests used:
[1] = target: human GluN1/GluN2B receptors (Homo sapiens, UniProt Q05586+Q13224); format: cell-based; details: for %control at 1 μM, mean (99% CI), GluN2B: 1 μM compound, percent of maximal response to 100 μM glutamate/glycine; for IC50: n = 6−12
[2] = LogD by shake-flask method with 18F-labeled tracers; format: physicochemical; details: pH 7.4
[3] = test system: GluN1/GluN2A/GluN2A (2A/2A); test: Inhibition of diheteromeric 2A/2A receptors; format: cell-based; details: wild-type 2A/2A, 1 μM compound
Outline: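 Xenopus laevis stage VI oocytes injected with 5–10 ng receptor cRNA and kept at 15 °C in Barth's medium. Two-electrode voltage clamp run 2–7 days later at room temperature, holding −40 mV, in 90 mM NaCl, 1 KCl, 10 HEPES, 0.5 BaCl2, 0.01 EDTA, pH 7.4. Test compound (20 mM DMSO stock; final DMSO 0.05–0.5%) co-applied with 100 μM glutamate/100 μM glycine. Response given as % of response to agonists alone.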

[4] = Whole body ex vivo biodistribution in mice
Outline: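 Female CD1 (ICR) mice (8 weeks, 23–27 g) were injected via tail vein with tracer, 740 kBq/100 μL saline containing 5% ethanol. Animals were killed at 2, 10, 30 and 60 min. Organs were removed, weighed and gamma-counted. %ID/g of wet tissue (stomach as %ID/organ) was calculated against diluted aliquots of the injected dose, with decay correction.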

GluN2B subunit [5] = target: GluN2B subunit (Rattus norvegicus, UniProt P35439+Q00960); test: In vitro autoradiography in rat brain sections; format: binding
Chain of GluN2B subunit (Rattus norvegicus, UniProt P35439+Q00960) (Q00960 27-1482, other chains not shown): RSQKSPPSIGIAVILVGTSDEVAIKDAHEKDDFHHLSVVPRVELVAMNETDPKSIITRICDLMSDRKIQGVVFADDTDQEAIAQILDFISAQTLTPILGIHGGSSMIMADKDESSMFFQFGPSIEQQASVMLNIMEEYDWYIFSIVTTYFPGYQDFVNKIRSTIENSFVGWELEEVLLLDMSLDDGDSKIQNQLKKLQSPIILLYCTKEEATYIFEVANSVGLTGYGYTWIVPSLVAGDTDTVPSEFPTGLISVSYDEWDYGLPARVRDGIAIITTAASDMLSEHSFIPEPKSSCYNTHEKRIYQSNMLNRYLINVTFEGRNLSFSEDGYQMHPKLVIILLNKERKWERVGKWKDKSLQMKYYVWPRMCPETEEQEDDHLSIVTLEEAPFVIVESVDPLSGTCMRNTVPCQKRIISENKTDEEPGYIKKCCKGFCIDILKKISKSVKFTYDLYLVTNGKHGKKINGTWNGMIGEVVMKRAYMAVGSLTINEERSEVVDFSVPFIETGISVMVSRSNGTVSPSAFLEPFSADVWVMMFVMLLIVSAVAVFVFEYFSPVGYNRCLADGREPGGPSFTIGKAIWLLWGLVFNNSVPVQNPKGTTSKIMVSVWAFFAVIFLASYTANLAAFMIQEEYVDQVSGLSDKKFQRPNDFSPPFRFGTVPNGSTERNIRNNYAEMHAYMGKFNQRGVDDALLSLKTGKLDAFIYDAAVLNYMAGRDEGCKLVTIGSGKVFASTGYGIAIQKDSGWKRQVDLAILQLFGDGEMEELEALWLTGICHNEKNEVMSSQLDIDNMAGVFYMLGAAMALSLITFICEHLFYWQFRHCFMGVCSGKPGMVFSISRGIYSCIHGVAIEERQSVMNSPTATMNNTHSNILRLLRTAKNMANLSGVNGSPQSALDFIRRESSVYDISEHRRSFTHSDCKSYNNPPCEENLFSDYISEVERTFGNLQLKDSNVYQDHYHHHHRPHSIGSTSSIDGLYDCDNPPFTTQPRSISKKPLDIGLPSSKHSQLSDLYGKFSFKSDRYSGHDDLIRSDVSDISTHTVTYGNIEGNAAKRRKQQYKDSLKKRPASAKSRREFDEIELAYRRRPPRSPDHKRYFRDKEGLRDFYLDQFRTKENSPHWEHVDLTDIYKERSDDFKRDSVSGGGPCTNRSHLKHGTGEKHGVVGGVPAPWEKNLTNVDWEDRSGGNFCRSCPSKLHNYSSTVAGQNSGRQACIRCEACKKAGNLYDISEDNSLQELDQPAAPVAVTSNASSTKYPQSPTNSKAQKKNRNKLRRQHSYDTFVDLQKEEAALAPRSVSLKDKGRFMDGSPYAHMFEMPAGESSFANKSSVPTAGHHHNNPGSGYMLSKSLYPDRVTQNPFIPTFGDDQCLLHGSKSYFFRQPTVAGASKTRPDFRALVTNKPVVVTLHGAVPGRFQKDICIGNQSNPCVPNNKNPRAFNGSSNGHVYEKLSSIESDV

[6] = Radiometabolite analysis in mice; format: in vivo; details: ICR mice, 15 min post injection, n = 2
Outline: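 Female CD1 (ICR) mice (8 weeks, 23–27 g) received tracer IV via tail vein and were killed at 15 min. Plasma was deproteinized with ice-cold CH3CN, and brain was homogenized in ice-cold CH3CN, with repeated centrifugation at 4 °C. Supernatants were spiked with unlabelled reference and run on C18 radioHPLC (CH3CN/H2O 55/45, 5 mL/min). Fractions were gamma-counted; parent % = parent counts/total counts × 100.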

GluN2B subunit [7] = test: In vitro autoradiography in NHP brain sections; format: binding; details: self-blocking 13 10 μM
Outline: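 Brain sections (20 μm) preincubated 20 min in 50 mM Tris-HCl pH 7.4 at room temperature, then incubated 60 min at room temperature with 18F-labelled test compound (37 kBq/mL, 1.58 nM). Self-block: 30 min pretreatment with unlabelled test compound (10 μM, 0.1% DMSO, 1% ethanol in buffer), then cold-buffer wash. Washed, dried, exposed to imaging plates overnight. Regional signal (gray value/unit area) expressed as a ratio to forebrain white matter.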

[8] = IC50, mean, 100 μM glutamate/glycine coapplied with increasing concentrations
[9] = pIC50, mean (95% CI), 100 μM glutamate/glycine
[10] = remained high until 10 min post injection
[11] = rat, self-blocking 13 10 μM, n = 3

Chain of human GluN1/GluN2B receptors (Q13224 27-1484, other chains not shown): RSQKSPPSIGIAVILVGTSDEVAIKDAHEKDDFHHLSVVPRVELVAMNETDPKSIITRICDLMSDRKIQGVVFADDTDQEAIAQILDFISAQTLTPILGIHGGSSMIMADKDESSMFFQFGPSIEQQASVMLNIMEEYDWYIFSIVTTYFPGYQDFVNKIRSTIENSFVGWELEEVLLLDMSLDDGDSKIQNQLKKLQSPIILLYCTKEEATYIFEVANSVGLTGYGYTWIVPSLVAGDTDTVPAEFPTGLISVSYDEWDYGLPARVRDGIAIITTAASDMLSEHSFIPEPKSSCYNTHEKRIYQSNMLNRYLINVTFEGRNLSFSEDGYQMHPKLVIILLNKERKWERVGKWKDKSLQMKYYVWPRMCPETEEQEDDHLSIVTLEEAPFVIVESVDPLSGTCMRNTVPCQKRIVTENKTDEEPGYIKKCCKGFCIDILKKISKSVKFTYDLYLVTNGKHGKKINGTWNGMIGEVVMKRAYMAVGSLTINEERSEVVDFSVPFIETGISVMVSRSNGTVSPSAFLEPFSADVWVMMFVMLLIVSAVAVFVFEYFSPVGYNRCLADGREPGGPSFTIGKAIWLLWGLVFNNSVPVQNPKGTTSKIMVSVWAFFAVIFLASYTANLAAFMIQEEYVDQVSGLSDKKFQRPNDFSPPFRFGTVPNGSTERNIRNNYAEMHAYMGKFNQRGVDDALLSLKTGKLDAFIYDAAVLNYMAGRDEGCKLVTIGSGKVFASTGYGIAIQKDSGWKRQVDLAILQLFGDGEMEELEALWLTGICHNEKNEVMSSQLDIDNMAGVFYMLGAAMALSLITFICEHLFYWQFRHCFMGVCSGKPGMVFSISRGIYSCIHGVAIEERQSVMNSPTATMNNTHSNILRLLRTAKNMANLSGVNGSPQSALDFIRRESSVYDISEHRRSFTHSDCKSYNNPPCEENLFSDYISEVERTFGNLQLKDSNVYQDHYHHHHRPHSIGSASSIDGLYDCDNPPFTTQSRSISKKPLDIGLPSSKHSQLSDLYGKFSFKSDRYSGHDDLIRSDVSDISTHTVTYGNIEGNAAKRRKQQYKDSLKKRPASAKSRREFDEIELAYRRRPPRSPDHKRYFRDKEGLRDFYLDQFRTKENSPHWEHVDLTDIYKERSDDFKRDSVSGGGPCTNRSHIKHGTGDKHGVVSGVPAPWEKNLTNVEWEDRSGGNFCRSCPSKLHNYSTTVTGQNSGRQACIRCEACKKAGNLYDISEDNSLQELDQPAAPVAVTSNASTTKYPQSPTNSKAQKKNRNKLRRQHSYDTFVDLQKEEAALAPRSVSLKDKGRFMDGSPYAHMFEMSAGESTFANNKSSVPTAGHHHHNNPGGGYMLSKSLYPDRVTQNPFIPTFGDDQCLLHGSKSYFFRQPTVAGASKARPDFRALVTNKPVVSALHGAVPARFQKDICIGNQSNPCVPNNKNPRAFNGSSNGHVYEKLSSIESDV

**Q.** With `COc1cnc(OCc2cn(-c3ccc(F)c(Br)c3)nn2)nc1` [Compound 11, 2-((1-(3-Bromo-4-fluorophenyl)-1H-1,2,3-triazol-4-yl)methoxy)-5-methoxypyrimidine] as the compound, how does the “%control at 1 μM, mean (99% CI), GluN2B” value [1] read?
**A.** 13 (7, 19) %

**Q.** What about the IC50 [1, 8] of the same compound?
**A.** 19 nM

**Q.** What about the IC50 [1, 9] of the same compound?
**A.** 19.1 nM

**Q.** And the logD [2]?
**A.** 3.14 ± 0.037

**Q.** What about the “sensitivity of 2A/2A responses” value [3] of the same compound?
**A.** insensitive

**Q.** For `COc1cnc(OCc2cn(-c3ccc(Br)c(F)c3)nn2)nc1` [Compound 12, 2-((1-(4-Bromo-3-fluorophenyl)-1H-1,2,3-triazol-4-yl)methoxy)-5-methoxypyrimidine], which IC50 [1, 8] is on record?
**A.** 339 nM

**Q.** What about the IC50 [1, 9] of the same compound?
**A.** 282 nM

**Q.** What does the source list for `COc1cnc(OCc2cn(-c3ccc(F)c(C)c3)nn2)nc1` [Compound 13, 2-((1-(4-Fluoro-3-methylphenyl)-1H-1,2,3-triazol-4-yl)methoxy)-5-methoxypyrimidine]?
**A.** %control at 1 μM, mean (99% CI), GluN2B [1]: 17 (11, 23) %; logD [2]: 2.89 ± 0.037; sensitivity of 2A/2A responses [3]: insensitive

**Q.** For `COc1cnc(OCc2cn(-c3ccc(C)c(F)c3)nn2)nc1` [Compound 14, 2-((1-(3-Fluoro-4-methylphenyl)-1H-1,2,3-triazol-4-yl)methoxy)-5-methoxypyrimidine], which IC50 [1, 8] is on record?
**A.** 89 nM

**Q.** What about the IC50 [1, 9] of the same compound?
**A.** 75.9 nM

**Q.** Which results are given for `COc1cnc(OCc2cn(-c3ccc([18F])c(C)c3)nn2)nc1` [[^18F]13, 2-((1-(4-[^18F]fluoro-3-methylphenyl)-1H-1,2,3-triazol-4-yl)methoxy)-5-methoxypyrimidine]?
**A.** bone uptake [4]: < 2 %ID/g; initial uptake in heart, lung, kidney, liver, and small intestine ([4]; 2 min postinjection): > 5 % ID/g; uptake in heart, lung, kidney, spleen, pancreas, and muscle ([4]; 60 min postinjection): < 0.6 % ID/g; brain uptake at 2 min (brain2min) ([4]; i.v., 2 min post injection): 3.60 % ID/g; brain uptake at 10 min ([4]; i.v., 10 min post injection): 0.72 %ID/g; brain uptake at 60 min ([4]; i.v., 60 min post injection): 0.018 % ID/g; liver uptake [4, 10]: 20.84 % ID/g; small intestine uptake [4, 10]: 39.15 % ID/g; reduction of uptake by self-blocking (GluN2B subunit [5]; rat brain sections, cold compound 13 10 μM): ~ 90%; specific binding, frontal cortex (GluN2B subunit [5]; [11]): 94%; specific binding, hippocampus (GluN2B subunit [5]; [11]): 94%; specific binding, striatum (GluN2B subunit [5]; [11]): 92%; specific binding, thalamus (GluN2B subunit [5]; [11]): 88%; parent fraction in brain [6]: 56.6%; parent fraction in liver [6]: 5.1%; parent fraction in plasma [6]: 11.8%; logD [2]: 2.89; specific binding, caudate nucleus (GluN2B subunit [7]): 79%; specific binding, entorhinal cortex (GluN2B subunit [7]): 89%; specific binding, insular cortex (GluN2B subunit [7]): 82%; specific binding, putamen (GluN2B subunit [7]): 73%; specific binding, thalamus (GluN2B subunit [7]): 53%; specific binding, hippocampus (GluN2B subunit [7]; n = 3): 87%
